TAAR1 antag: human TAAR1 antagonism. Q96RJ0. actives 1.5% (n = 360,000). inhibition, % at 3 µM. CHO RD-HGA16 TAAR1, Fluo-8 calcium fluorescence, antagonist;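 active = inhibition above a per-plate cutoff, the mean inhibition of test compounds on that plate plus 3 SD, cut at about 49% in these data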;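 note: 0% = DMSO plus EC80 beta-PEA response and 100% = DMSO alone without agonist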
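test system = CHO RD-HGA16 cells bearing hTAAR1 | replication = singlicate | controls = DMSO-only wells and EC80 β-PEA-stimulated wells | reagent = EC80 β-phenethylamine stimulus | read-out basis = percent inhibition of PEA-evoked calcium signal, max/basal emission ratio | schedule = seeding 17-24 h prior, 75-min 37 °C, 30-min RT dye loading | signal = kinetic Fluo-8 calcium fluorescence measurement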
GPR7 antagonist: antagonists of human GPR7 (neuropeptides B/W receptor 1); AID 1861; P48145; GPR7-expressing cells, fluorescence antagonist assay; actives 1.1% (n = 290,000); inhibition, % at 4.4 µM; in the data active = inhibition above about 16%, passing the limit was not always enough;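 note: cells stimulated with the agonist NPW; 0% = agonist with vehicle and 100% = vehicle without agonist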
DAGLB inh: diacylglycerol lipase beta (human) inhibition | Q8NCG7 | HEK293T DAGLB membrane lysate, EnzChek fluorogenic substrate | inhibition, % at 5.17 µM | actives 0.059% (n = 340,000) | AID 504411; in the data active = inhibition above about 34%;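 note: 0% = enzyme with vehicle and 100% = wells lacking enzyme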
Target sequence (Q8NCG7 whole entry, looked up): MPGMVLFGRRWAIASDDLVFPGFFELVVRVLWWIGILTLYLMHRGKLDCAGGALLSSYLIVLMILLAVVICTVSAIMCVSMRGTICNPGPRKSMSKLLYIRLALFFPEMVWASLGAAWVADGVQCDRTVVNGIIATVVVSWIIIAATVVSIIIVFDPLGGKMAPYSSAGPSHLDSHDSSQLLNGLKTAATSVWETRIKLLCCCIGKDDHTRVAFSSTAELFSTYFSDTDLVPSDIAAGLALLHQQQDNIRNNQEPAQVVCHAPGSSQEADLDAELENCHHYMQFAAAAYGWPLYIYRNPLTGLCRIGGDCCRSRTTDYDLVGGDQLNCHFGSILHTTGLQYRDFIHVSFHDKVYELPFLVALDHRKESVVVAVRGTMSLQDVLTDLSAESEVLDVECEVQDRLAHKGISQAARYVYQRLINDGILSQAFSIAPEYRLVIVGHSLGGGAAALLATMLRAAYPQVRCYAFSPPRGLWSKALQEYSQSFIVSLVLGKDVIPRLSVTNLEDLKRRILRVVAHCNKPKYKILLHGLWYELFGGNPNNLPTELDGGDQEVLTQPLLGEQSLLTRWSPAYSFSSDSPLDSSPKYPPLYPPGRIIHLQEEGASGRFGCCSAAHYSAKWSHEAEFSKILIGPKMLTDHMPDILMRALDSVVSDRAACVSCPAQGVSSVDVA
MPTP inh: blocks calcium-induced mitochondrial swelling; actives 1.4% (n = 360,000); isolated mouse mitochondria, Ca2+ swelling absorbance, 30 min; inhibition, % at 10 µM;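 active = inhibition of 50% or more, scaled per plate between neutral and stimulator controls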;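 note: 0% = DMSO wells given calcium and 100% = 1 mM EGTA wells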
TAAR1 ag: agonists of human TAAR1; CHO RD-HGA16 TAAR1, Fluo-8 calcium fluorescence; vehicle wells 0%, saturating PEA agonist 100%; activation, % at 3 µM; actives 0.99% (n = 360,000); AID 624467;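 active = activation above the mean activation of all test compounds in the run plus 3 SD, cut at about 38% in these data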
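Assay system: CHO-derived RD-HGA16 cells with stable Gα16 and human TAAR1; timing: 17-24 h seeding, 75 min 37 °C dye, 30 min RT; read-out: % activation from peak over basal fluorescence ratio, DMSO-to-PEA scaled; measured by: kinetic Fluo-8 calcium fluorescence; benchmarks: low control DMSO, high control PEA (EC100); doses: 3 µM single concentration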
MPTP counter: mitochondrial membrane potential, counter-screen; shares compounds with MPTP inh; isolated mitochondria, Rhodamine 123 fluorescence; inhibition, % at 10 µM; actives 78% (n = 5,000); AID 624504; in the data active = inhibition above about 22%;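 note: 0% = DMSO vehicle and 100% = positive control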
MPTP abs DR: dose response confirmation of mitochondrial permeability transition pore inhibitors. shares compounds with MPTP inh. isolated mitochondria swelling, absorbance. IC50, µM. actives 58% (n = 780); in the data active = IC50 below about 20 µM
MPTP cs DR: counter-screen for mitochondrial permeability transition pore inhibitors, dose response. shares compounds with MPTP inh. isolated mitochondria counterscreen, fluorescence read-out. IC50, µM. actives 49% (n = 780). AID 651564; in the data active = IC50 below about 80 µM
An asterisk follows results filed as active; i = inactive; . = no result given. Sampled rows, rich in hits. Any-hit rate of the full collection: about 4%.

SMILES	TAAR1 antag	GPR7 antagonist	DAGLB inh	MPTP inh	TAAR1 ag	MPTP counter	others
CC1=C(C(=O)N(C)C)CC(CC(=O)NCc2cccs2)C(=O)N1Cc1ccc(F)cc1 (stereo unspecified)	-11	.	.	1	-1	.
CCOc1cc(CNCc2ccncc2)cc(Br)c1OCc1ccc(F)cc1	22	-2	-3	98*	6	15	MPTP abs DR=8.4*;MPTP cs DR=26*
CCOC(=O)c1c(/N=C/c2cccc(C)c2O)sc2c1CCN(C)C2	.	-10	1	71*	.	-16
CCOc1ccc(NC(=S)Nc2ccc3nsnc3c2)cc1	10	11	-13	86*	10	77*
NC(Cc1ccc(O)cc1)C(=O)NN=Cc1ccccc1Cl (stereo unspecified)	-12	.	.	.	2	.
CCOC(=O)NC(=O)/C(C#N)=N\Nc1cccc(Cl)c1	-10	2	8	93*	1	73*
CC1(C(=O)NS(=O)(=O)C2CC2)CCN(C(=O)c2cccc(Cl)c2)C1 (stereo unspecified)	2	.	.	0	0	.
CCOC(=O)[C@]12CCCC=C1N(Cc1ccccc1)C(=O)[C@H](CC(=O)NCCCN1CCCC1=O)C2	-10	.	.	0	1	.
O=C(Nc1ccc(F)cc1)Nc1cc(OCC(F)(F)F)cc(OCC(F)(F)F)c1	34	16	-9	97*	6	70*
CC(C)(C)c1ccc(C2=CC(c3ccccc3F)n3ncnc3N2)cc1 (stereo unspecified)	11	.	-7	1	8	.
S=C(NCc1ccc(Cl)cc1)Nc1ccncc1	3	1	0	98*	15	103*
CS(=O)(=O)Nc1cccc(NC(=O)c2ccc(-c3ccc(F)c(F)c3)c3ccoc23)c1	37	.	.	3	4	.
O=C1/C(=C/c2ccc(O)c([N+](=O)[O-])c2)SC(=S)N1Cc1ccccc1	-4	-4	6	73*	5	55*
Cc1ccc(Cl)cc1N1CCN(C(=O)C2CCN(c3nnc(-n4cccc4)s3)CC2)CC1	15	-5	0	1	1	.
COc1ccccc1NS(=O)(=O)c1ccc(N/N=C(\C)C(C)C)c([N+](=O)[O-])c1	-2	-13	14	76*	0	55*
O=S(=O)(c1ccc(OCC(O)CN2CCN(c3ccccc3O)CC2)cc1)N1CCOCC1 (stereo unspecified)	-18	-11	0	2	7	.
CSCCC(C(=O)NC1CCCC1)n1c(C2CC2)nc2ccccc21 (stereo unspecified)	-22	.	.	2	1	.
c1ccc2cc(CSCc3nc4ccccc4[nH]3)ccc2c1	3	-23	-12	88*	5	88*
O=C(NNC(=S)Nc1cccc(C(F)(F)F)c1)c1ccccc1Cl	-1	-12	5	35	4	.
O=C(CSc1ncnc2c1cnn2-c1ccccc1)Nc1ccc2c(c1)OCO2	9	4	-1	67*	6	9	MPTP abs DR=5.2*;MPTP cs DR=6.4*
CCCC1CC(CSC(=N)N)OC1=O (stereo unspecified)	4	-13	-1	-5	6	.
Cc1ccc(/C=C2/SC(=S)N(CCCC(=O)Nc3cc([N+](=O)[O-])ccc3O)C2=O)cc1	-36	1	4	64*	2	19	MPTP abs DR=4.6*;MPTP cs DR=<2.5*
O=C(Nc1ccon1)c1ccc(OC2CCCC2)cc1	5	-2	-2	9	6	.
N=c1c(C(=O)NC2CCCC2)cc2c(=O)n3ccccc3nc2n1CC1CCCO1 (stereo unspecified)	-8	7	-1	0	-1	.
Cc1ccc(NC(=O)Nc2nnc(-c3ccncc3)s2)cc1C	29	5	3	87*	12	79*
SMILES	TAAR1 antag	GPR7 antagonist	DAGLB inh	MPTP inh	TAAR1 ag	MPTP counter	others
COc1ccc(C(=O)/C(C#N)=N/Nc2ccccc2[N+](=O)[O-])cc1	2	11	15	95*	5	88*
Cc1cccc(OCCCCNCc2ccccc2)c1	-5	3	-1	59*	10	0	MPTP abs DR=6.8*;MPTP cs DR=>80
CCCCCCc1cc2cc(C(=O)Nc3cccc(OC)c3)c(=O)oc2cc1O	12	-6	-2	56*	1	21*
Fc1ccc(C2=CC(c3ccco3)n3ncnc3N2)cc1 (stereo unspecified)	.	2	-16	2	.	.
COc1cc(/C=C2/SC(=S)N(Cc3ccccc3)C2=O)ccc1OCC(=O)O	-5	-2	4	2	9	.
CN1Cc2c(N3CCOCC3)nc3sc(C#N)c(N)c3c2CC1(C)C	-5	-12	-1	-1	2	.
Cc1nc2scc(-c3ccc(Cl)cc3)c2c(=O)n1N	4	2	0	0	1	.
[O-]/C(=C(\C(=S)Nc1ccc(SC(F)F)cc1)[n+]1cccc(CO)c1)c1ccc(Cl)s1	-1	2	2	101*	3	85*
COCc1cc(N2CCN(C(=O)OC(C)(C)C)C[C@H]2C)ccc1N1CC[C@H](O)C1	-19	.	.	.	2	.
Cc1ccc(-c2csc3nc[nH]c(=O)c23)cc1	-16	-7	0	0	-2	.
COc1ccc(-c2cc(=Nc3ccc(C)cc3)c3ccccc3o2)cc1	-3	2	-6	63*	6	12	MPTP abs DR=>100;MPTP cs DR=14*
Cc1ccc(O)c(-c2cc3ccccc3[nH]2)c1	-6	-15	2	53*	7	49*
COc1cc(COCC(O)CN2CCN(Cc3ccccc3)CC2)cc(OC)c1OC (stereo unspecified)	1	-10	1	1	2	.
O=C(Nc1cccc(Br)c1)c1ccc(Cl)c(S(=O)(=O)N2CCOCC2)c1	73*	17	-2	54*	30	75*
CCCN1CCC(=O)N(CCO)CC1	1	3	-1	-2	3	.
c1ccc(CNc2ncnc3ccccc23)cc1	-2	-2	-2	84*	11	59*
Cc1csc(SCC(=O)c2c(N)n(CC(C)C)c(=O)n(C)c2=O)n1	2	12	-1	51*	8	15	MPTP abs DR=i;MPTP cs DR=5.8*
COC(=O)Cn1c(CN2CCC(Cc3ccccc3)CC2)nc2c1c(=O)n(C)c(=O)n2C	1	-6	6	56*	15	103*
COc1ccc(S(=O)(=O)NNC(=O)C2Cc3c(ccc4ccccc34)O2)cc1 (stereo unspecified)	23	-6	2	80*	8	54*

High-throughput results from PubChem.
